In ChEMBL document CHEMBL1121660, “Haloacetamido analogues of 2-amino-2-deoxy-D-mannose. Syntheses and effects on tumor-bearing mice” (J Med Chem, 1981):
pIC50: −log10 of the molar value.

What was measured:
[1] = tested on: Mus musculus; assay: In vivo chemotherapy of Ehrlich tumor in B6D2F1 mice at a dose of 3.2 (mmol/kg)/day was expressed as number of survivors on 60-day/number of treated;2/4; type: functional
[2] = Compound was tested for lethal dose administered in single dose intraperitoneally that killed 50% of the animals; type: ADME, organism-based; details: mouse, in vivo, ip
[3] = tested on: Mus musculus; assay: In vivo chemotherapy of Ehrlich tumor in B6D2F1 mice at a dose of 2.5 (mmol/kg)/day was expressed as number of survivors on 60-day/number of treated; 5/8; type: functional
[4] = tested on: L1210; assay: Percent of control (thymidine incorporation in vitro) at 2.5 mM in L1210 leukemia cells in vitro of B6D2F1 mice; type: functional, Mus musculus
[5] = tested on: Mus musculus; assay: In vivo chemotherapy of Ehrlich tumor in B6D2F1 mice at a dose of 2.5 (mmol/kg)/day was expressed as number of survivors on 60-day/number of treated; 3/8; type: functional
[6] = tested on: Mus musculus; assay: In vivo chemotherapy of Ehrlich tumor in B6D2F1 mice at a dose of 3.2 (mmol/kg)/day expressed as number days after tumor challenge; type: functional
[7] = tested on: Mus musculus; assay: In vivo chemotherapy of Ehrlich tumor in B6D2F1 mice at a dose of 0.71 (mmol/kg)/day was expressed as number of survivors on 60-day/number of treated; 1/8; type: functional
[8] = tested on: Mus musculus; assay: In vivo chemotherapy of Ehrlich tumor in B6D2F1 mice at a dose of 0.35 (mmol/kg)/day expressed as number days after tumor challenge; type: functional
[9] = tested on: L1210; assay: Compound was tested for concentration that inhibited thymidine incorporation in vitro by 50%; type: functional, cell-based, Mus musculus
Procedure, shortened: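 Ascites L1210 cells from DBA/2 passage hosts (harvested 5 days after ip implant of 10⁶ cells), washed in 0.85% NaCl and suspended at 2 × 10⁷/mL in RPMI-1640. Exposed 1 h at 37 °C in RPMI-1640 with 10% FBS; tetra-O-acetates added from ethanol solution, free sugars dissolved directly in medium. Cells washed and plated, then pulsed with [³H]thymidine (1.0 μCi/well) for 15 h. TCA-washed cells counted by scintillation. Ethanol-matched controls. IC50 reported as mean ± SE (≥3 determinations) or range (2).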

[10] = tested on: Mus musculus; assay: In vivo chemotherapy of Ehrlich tumor in B6D2F1 mice at a dose of 0.71 (mmol/kg)/day was expressed as number of survivors on 60-day/number of treated; 4/8; type: functional
[11] = tested on: Mus musculus; assay: In vivo chemotherapy of Ehrlich tumor in B6D2F1 mice at a dose of 0.71 (mmol/kg)/day was expressed as number of survivors on 60-day/number of treated; 8/8; type: functional
[12] = tested on: Mus musculus; assay: In vivo chemotherapy of Ehrlich tumor in B6D2F1 mice at a dose of 0.19 (mmol/kg)/day was expressed as number of survivors on 60-day/number of treated; 1/8; type: functional
[13] = tested on: Mus musculus; assay: In vivo chemotherapy of Ehrlich tumor in B6D2F1 mice at a dose of 0.22 (mmol/kg)/day expressed as number days after tumor challenge; type: functional
[14] = tested on: Mus musculus; assay: In vivo chemotherapy of Ehrlich tumor in B6D2F1 mice at a dose of […] (mmol/kg)/day expressed as number days after tumor challenge; type: functional
[15] = tested on: Mus musculus; assay: In vivo chemotherapy of Ehrlich tumor in B6D2F1 mice at a dose of 0.13 (mmol/kg)/day was expressed as number of survivors on 60-day/number of treated; 3/8; type: functional
[16] = tested on: Mus musculus; assay: In vivo chemotherapy of Ehrlich tumor in B6D2F1 mice at a dose of 0.19 (mmol/kg)/day expressed as 60-day survivors (number of survivors/number of treated); 1/8; type: functional
[17] = tested on: Mus musculus; assay: In vivo chemotherapy of Ehrlich tumor in B6D2F1 mice at a dose of 0.22 (mmol/kg)/day was expressed as number of survivors on 60-day/number of treated; 4/4
[18] = tested on: Mus musculus; assay: In vivo chemotherapy of Ehrlich tumor in B6D2F1 mice at a dose of 0.13 (mmol/kg)/day expressed as number days after tumor challenge; type: functional
[19] = tested on: Mus musculus; assay: In vivo chemotherapy of Ehrlich tumor in B6D2F1 mice at a dose of 0.12 (mmol/kg)/day expressed as number days after tumor challenge; type: functional
[20] = tested on: Mus musculus; assay: In vivo chemotherapy of Ehrlich tumor in B6D2F1 mice at a dose of 0.42 (mmol/kg)/day was expressed as number of survivors on 60-day/number of treated; 0/5; type: functional
[21] = tested on: Mus musculus; assay: In vivo chemotherapy of Ehrlich tumor in B6D2F1 mice at a dose of 0.42 (mmol/kg)/day was expressed as number of survivors on 60-day/number of treated;0/8; type: functional
[22] = tested on: Mus musculus; assay: In vivo chemotherapy of Ehrlich tumor in B6D2F1 mice at a dose of 0.42 (mmol/kg)/day expressed as number days after tumor challenge; type: functional
[23] = tested on: Mus musculus; assay: In vivo chemotherapy of Ehrlich tumor in B6D2F1 mice at a dose of 3.7 (mmol/kg)/day expressed as number days after tumor challenge; type: functional
[24] = tested on: Mus musculus; assay: In vivo chemotherapy of Ehrlich tumor in B6D2F1 mice at a dose of 3.7 (mmol/kg)/day was expressed as number of survivors on 60-day/number of treated; 1/5; type: functional

O=C(CBr)NC1C(O)OC(CO)C(O)C1O (stereo in doubt; form 1) showed a Survivors [1] of 2, an LD50 [2] greater than 3200 µmol/kg and a Survivors [3] of 5. For the same compound, the “Thymidine incorporation (% of control)” value [4] was 79%, the Survivors [5] was 3 and the Days [6] was 4.
Work on CC(=O)OCC1OC(OC(C)=O)C(NC(=O)CCl)C(OC(C)=O)C1OC(C)=O (stereo in doubt; form 3) yielded a Survivors [7] of 1, an LD50 [2] of 1600 µmol/kg and a Days [8] of 3. The pIC50 ([9]; l1210) was 3.84, the Survivors [10] was 4 and the Survivors [11] was 8.
Compound CC(=O)OCC1OC(OC(C)=O)C(NC(=O)CBr)C(OC(C)=O)C1OC(C)=O (stereo in doubt; form 3) has a Survivors [12] of 1, a Days [13] of 1 and a pIC50 ([9]; Mus musculus, L1210) of 5.03. The Days [14] was 3, the Survivors [15] was 3 and the Survivors [16] was 1. It also gave a Survivors [17] of 4 and a Days [18] of 1.
With CC(=O)OCC1OC(OC(C)=O)C(NC(=O)CF)C(OC(C)=O)C1OC(C)=O (stereo in doubt; form 3) the Days [19] was 1 and the Survivors [20] was 0.
CC(=O)OCC1OC(OC(C)=O)C(NC(=O)CBr)C(OC(C)=O)C1OC(C)=O (stereo in doubt; form 1) showed an LD50 [2] of 240 µmol/kg.
With O=C(CBr)NC1C(O)OC(CO)C(O)C1O (stereo in doubt; form 2) the “Thymidine incorporation (% of control)” value [4] was 68%.
In the case of O=C(CF)NC1C(O)OC(CO)C(O)C1O (stereo in doubt; form 1), the Survivors [21] was 0, the “Thymidine incorporation (% of control)” value [4] was 93% and the Days [22] was 2.
Compound CC(=O)OCC1OC(OC(C)=O)C(NC(=O)CCl)C(OC(C)=O)C1OC(C)=O (stereo in doubt; form 2) has a pIC50 ([9]; l1210) of 3.37.
Work on CC(=O)OCC1OC(OC(C)=O)C(NC(=O)CCl)C(OC(C)=O)C1OC(C)=O (stereo in doubt; form 1) yielded a pIC50 ([9]; l1210) of 3.66.
For O=C(CBr)NC1C(O)OC(CO)C(O)C1O (stereo in doubt; form 3), the “Thymidine incorporation (% of control)” value [4] was 95%.
CC(=O)OCC1OC(OC(C)=O)C(NC(=O)CBr)C(OC(C)=O)C1OC(C)=O (stereo in doubt; form 2) showed a pIC50 ([9]; l1210) of 5.19.
With CC(=O)OCC1OC(OC(C)=O)C(NC(=O)CF)C(OC(C)=O)C1OC(C)=O (stereo in doubt; form 2) the pIC50 ([9]; Mus musculus, L1210) was less than 3.00.
O=C(CCl)NC1C(O)OC(CO)C(O)C1O (stereo in doubt; form 2) showed a Days [23] of 4 and a Survivors [24] of 1.
In the case of O=C(CCl)NC1C(O)OC(CO)C(O)C1O (stereo in doubt; form 1), the “Thymidine incorporation (% of control)” value [4] was 51%.
In the case of O=C(CCl)NC1C(O)OC(CO)C(O)C1O (stereo in doubt; form 3), the “Thymidine incorporation (% of control)” value [4] was 97%.
